# Test results: ChEMBL document CHEMBL3286380, “Design and synthesis of lupeol analogues and their glucose uptake stimulatory effect in L6 skeletal muscle cells” (Bioorg Med Chem Lett, 2014)
# The source made the active and inactive calls. No cut-off for these calls is given here.
# Legend:
# [1] = target: 5'-AMP-activated protein kinase catalytic subunit alpha-1 (Rattus norvegicus) (UniProt P54645); assay: Effect on AMPK-alpha phosphorylation at Thr-172 residue in rat L6 cells at 10 uM after 16 hrs by immunoblot analysis; type: cell-based
# 5'-AMP-activated protein kinase catalytic subunit alpha-1 (Rattus norvegicus), sequence (P54645 whole entry): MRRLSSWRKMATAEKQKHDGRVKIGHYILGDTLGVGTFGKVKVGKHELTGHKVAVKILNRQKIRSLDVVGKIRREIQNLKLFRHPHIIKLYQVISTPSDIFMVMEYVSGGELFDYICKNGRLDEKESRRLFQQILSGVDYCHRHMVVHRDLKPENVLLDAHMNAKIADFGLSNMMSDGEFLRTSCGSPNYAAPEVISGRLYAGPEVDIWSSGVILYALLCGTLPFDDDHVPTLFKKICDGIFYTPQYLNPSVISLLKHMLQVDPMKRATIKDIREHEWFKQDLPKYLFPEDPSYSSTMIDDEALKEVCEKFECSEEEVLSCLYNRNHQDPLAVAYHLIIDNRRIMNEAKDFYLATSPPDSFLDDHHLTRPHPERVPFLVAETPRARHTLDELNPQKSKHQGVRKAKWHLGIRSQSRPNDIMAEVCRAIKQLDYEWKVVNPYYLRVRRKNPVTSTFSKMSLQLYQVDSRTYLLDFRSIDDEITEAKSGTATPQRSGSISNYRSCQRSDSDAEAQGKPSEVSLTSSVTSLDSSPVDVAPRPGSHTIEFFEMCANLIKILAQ
# Outline: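 L6 myotubes exposed to compound (10 µM) for 16 h, then lysed; western blot for phospho-AMPK (Thr-172), quantified by densitometry relative to total AMPK. Mean ± SEM of three independent experiments.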
# L6 [2] = assay: Increase in 2-[3H]-deoxyglucose uptake in rat L6 cells after 16 hrs by scintillation counting analysis; type: functional, cell-based
# Outline: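 Dose–response in L6 myotubes: vehicle (DMSO) or compound at 5, 10, 25 µM for 16 h before glucose uptake measurement; rosiglitazone 10 µM as positive control. Expressed as fold stimulation over control; mean ± SE of three independent experiments, each in triplicate.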
# L6 [3] = assay: Potentiation of insulin-stimulated 2-[3H]-deoxyglucose uptake in rat L6 cells at 10 uM treated for 16 hrs followed by incubation for 3 hrs in serum free medium and insulin stimulation for 20 mins by scintillation counting analysis; type: functional, cell-based
# Outline: (§1)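 Cells (L6 myotubes, 3T3-L1 adipocytes or HepG2 hepatic cells) treated with compound (10 µM) for 16 h, last 3 h serum-free, with or without insulin (100 nM, 20 min) before glucose uptake. Reported as fold stimulation over basal control; mean ± SE of three independent experiments, each in triplicate.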
# HepG2 = assay: Potentiation of insulin-stimulated 2-[3H]-deoxyglucose uptake in human HepG2 cells at 10 uM treated for 16 hrs followed by incubation for 3 hrs in serum free medium and insulin stimulation for 20 mins by scintillation counting analysis; type: functional, cell-based; outline: as §1
# 3T3-L1 = assay: Potentiation of insulin-stimulated 2-[3H]-deoxyglucose uptake in mouse 3T3L1 cells at 10 uM treated for 16 hrs followed by incubation for 3 hrs in serum free medium and insulin stimulation for 20 mins by scintillation counting analysis; type: functional, cell-based; outline: as §1
# L6 [4] = assay: Increase in 2-[3H]-deoxyglucose uptake in rat L6 cells at 10 uM after 16 hrs by scintillation counting analysis (reference value: 0%); type: functional
# [5] = target: T1, Solute carrier family 2, facilitated glucose transporter member 4 (Rattus norvegicus) (UniProt P19357); assay: Induction of GLUT4 translocation to cell surface in rat L6-GLUT4myc cells at 10 uM treated for 16 hrs followed by incubation for 3 hrs in serum free medium and insulin stimulation for 20 mins; type: cell-based
# T1 sequence (whole entry): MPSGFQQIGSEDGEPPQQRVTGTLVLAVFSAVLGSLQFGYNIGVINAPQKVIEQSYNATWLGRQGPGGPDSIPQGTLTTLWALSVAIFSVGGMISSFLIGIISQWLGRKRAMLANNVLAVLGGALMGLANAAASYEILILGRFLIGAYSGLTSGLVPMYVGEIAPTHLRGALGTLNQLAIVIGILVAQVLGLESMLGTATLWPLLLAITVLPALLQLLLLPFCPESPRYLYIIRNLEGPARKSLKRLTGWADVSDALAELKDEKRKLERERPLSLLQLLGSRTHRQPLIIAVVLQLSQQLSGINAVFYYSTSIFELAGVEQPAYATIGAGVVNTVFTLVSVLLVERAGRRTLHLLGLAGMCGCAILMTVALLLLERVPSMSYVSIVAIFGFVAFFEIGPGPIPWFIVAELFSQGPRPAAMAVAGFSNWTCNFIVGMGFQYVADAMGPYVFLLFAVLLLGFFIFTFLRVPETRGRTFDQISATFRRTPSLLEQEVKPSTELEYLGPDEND
# Outline: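 L6-GLUT4myc myotubes given compound (10 µM) for 16 h, the final 3 h in serum-free medium; a subset stimulated with insulin (100 nM) for 20 min before measuring surface GLUT4myc. Fold over basal control; mean ± SE, three independent experiments in triplicate.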
# L6 [6] = assay: Potentiation of insulin-stimulated 2-[3H]-deoxyglucose uptake in rat L6 cells at 10 uM treated for 16 hrs followed by incubation for 3 hrs in serum free medium and insulin stimulation for 20 mins by scintillation counting analysis in presence of PI3K inhibitor wortmannin; type: functional, cell-based
# Outline: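 L6 myotubes were given compound (10 μM) for 16 h, with or without wortmannin (50 nM). Insulin treatment followed, then glucose uptake was measured. Values are expressed as fold stimulation over basal control.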
# [7] = target: T2, Insulin receptor substrate 1 (Rattus norvegicus) (UniProt P35570); assay: Increase in IRS-1-mediated Akt phosphorylation in rat L6 cells at 10 uM treated for 16 hrs followed by incubation for 3 hrs in serum free medium and insulin stimulation for 20 mins by Western blot analysis; type: cell-based
# T2 sequence (whole entry): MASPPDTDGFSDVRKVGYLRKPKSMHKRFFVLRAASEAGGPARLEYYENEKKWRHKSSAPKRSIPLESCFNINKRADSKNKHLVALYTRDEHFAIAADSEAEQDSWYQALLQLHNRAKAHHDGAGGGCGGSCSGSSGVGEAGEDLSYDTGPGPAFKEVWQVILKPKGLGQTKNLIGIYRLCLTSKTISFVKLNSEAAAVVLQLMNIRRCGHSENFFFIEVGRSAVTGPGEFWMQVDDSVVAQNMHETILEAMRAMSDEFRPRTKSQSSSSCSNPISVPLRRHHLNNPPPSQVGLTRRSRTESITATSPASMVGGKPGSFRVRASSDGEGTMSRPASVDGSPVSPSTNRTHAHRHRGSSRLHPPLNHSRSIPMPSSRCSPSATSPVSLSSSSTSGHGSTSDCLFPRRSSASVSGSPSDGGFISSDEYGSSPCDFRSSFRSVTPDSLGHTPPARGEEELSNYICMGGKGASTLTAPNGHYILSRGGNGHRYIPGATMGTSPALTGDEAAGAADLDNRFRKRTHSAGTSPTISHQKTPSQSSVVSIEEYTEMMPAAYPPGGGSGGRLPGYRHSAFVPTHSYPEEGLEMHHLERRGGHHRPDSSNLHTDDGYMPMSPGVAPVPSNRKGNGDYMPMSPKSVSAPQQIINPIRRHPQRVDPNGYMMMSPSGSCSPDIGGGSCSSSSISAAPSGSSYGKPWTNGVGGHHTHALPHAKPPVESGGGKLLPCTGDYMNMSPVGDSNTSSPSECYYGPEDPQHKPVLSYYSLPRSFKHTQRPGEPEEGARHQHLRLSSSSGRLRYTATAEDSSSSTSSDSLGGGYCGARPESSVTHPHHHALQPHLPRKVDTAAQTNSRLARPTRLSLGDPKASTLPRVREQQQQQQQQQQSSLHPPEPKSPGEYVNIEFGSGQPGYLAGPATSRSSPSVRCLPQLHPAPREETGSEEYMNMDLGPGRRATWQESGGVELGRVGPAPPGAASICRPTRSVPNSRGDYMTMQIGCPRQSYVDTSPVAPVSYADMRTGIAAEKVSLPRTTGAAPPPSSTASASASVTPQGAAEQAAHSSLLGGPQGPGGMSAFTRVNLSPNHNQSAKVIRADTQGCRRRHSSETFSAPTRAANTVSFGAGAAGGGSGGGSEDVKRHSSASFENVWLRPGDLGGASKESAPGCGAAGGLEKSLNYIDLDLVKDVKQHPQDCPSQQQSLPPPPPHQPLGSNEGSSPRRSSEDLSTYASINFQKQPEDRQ
# Outline: (§2)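 L6 myotubes were exposed to compound (10 μM) for 16 h, serum-free for the last 3 h. One subset then received insulin (100 nM) for 20 min. Cells were lysed and equal protein amounts were western blotted. Densitometry gave pIRβ/IRβ, pIRS-1/IRS-1 and pAKT/AKT ratios. Three independent experiments, mean SEM.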
# [8] = target: T2, Insulin receptor substrate 1 (Rattus norvegicus); assay: Increase in IRS-1 phosphorylation in rat L6 cells at 10 uM treated for 16 hrs followed by incubation for 3 hrs in serum free medium and insulin stimulation for 20 mins by Western blot analysis; type: cell-based; outline: as §2
# [9] = target: Insulin receptor (Rattus norvegicus) (UniProt P15127); assay: Effect on IR-beta phosphorylation in rat L6 cells at 10 uM treated for 16 hrs followed by incubation for 3 hrs in serum free medium and insulin stimulation for 20 mins by Western blot analysis; type: cell-based; outline: as §2
# Insulin receptor (Rattus norvegicus), sequence (P15127 27-759 limits assumed): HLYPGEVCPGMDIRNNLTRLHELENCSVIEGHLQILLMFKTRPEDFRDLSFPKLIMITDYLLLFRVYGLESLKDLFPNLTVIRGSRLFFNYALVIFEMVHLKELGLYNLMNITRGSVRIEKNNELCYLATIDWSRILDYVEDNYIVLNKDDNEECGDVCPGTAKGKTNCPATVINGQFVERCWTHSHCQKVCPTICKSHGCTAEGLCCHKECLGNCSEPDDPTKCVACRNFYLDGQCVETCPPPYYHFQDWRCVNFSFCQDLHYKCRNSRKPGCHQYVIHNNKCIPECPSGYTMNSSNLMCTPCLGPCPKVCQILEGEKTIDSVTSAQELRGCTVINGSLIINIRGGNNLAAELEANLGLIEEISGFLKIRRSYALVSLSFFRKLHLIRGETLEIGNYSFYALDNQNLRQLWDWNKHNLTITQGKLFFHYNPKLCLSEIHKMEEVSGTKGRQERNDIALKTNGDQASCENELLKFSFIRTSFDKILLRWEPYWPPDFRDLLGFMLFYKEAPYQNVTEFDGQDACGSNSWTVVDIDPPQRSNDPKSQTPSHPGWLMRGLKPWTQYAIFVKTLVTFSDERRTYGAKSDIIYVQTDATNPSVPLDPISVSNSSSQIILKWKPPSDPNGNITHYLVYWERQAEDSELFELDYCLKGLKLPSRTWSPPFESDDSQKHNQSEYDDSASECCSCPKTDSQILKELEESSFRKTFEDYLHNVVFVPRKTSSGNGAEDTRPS
# Insulin receptor (Rattus norvegicus), sequence (P15127 764-1383 limits assumed): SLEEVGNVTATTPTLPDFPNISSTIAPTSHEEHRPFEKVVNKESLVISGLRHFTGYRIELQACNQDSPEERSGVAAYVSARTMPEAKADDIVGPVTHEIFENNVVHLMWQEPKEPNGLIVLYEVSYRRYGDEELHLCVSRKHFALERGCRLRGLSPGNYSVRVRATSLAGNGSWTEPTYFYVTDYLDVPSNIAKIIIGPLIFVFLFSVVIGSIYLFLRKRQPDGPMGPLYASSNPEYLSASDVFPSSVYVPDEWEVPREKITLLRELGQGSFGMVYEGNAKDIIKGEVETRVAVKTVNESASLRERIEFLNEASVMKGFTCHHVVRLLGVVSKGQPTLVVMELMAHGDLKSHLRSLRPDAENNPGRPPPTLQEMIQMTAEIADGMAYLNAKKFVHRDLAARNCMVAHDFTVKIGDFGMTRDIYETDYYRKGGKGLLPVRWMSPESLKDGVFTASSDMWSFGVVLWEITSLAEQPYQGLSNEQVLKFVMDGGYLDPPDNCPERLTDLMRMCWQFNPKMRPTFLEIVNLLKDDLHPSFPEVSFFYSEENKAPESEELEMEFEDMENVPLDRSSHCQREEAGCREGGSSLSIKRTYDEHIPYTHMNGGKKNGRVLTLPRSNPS
# L6 [10] = assay: Increase in 2-[3H]-deoxyglucose uptake in rat L6 cells at 10 uM after 16 hrs by scintillation counting analysis relative to lupeol; type: functional
structure (smiles),measurement,setting,value
C=C(C=O)[C@@H]1CC[C@]2(C)CC[C@]3(C)[C@H](CC[C@@H]4[C@@]5(C)CC[C@H](OC(=O)/C=C/c6ccccc6)C(C)(C)[C@@H]5CC[C@]43C)[C@@H]12,Activity,[1],inactive
same,Activity,L6 [2],Dose-dependent effect
same,EC50,L6 [2],6.2 µM
same,Activity,L6 [3],Active
same,Activity,HepG2,Active
same,Activity,3T3-L1,Active
same,Activity,L6 [4],98.3%
same,Activity,[5],Active
C=CC1=COC[C@@H]1[C@@H]1CC[C@]2(C)CC[C@]3(C)[C@H](CC[C@@H]4[C@@]5(C)CC[C@H](OC(C)=O)C(C)(C)[C@@H]5CC[C@]43C)[C@@H]12,Activity,L6 [4],2.1%
CC1(C)[C@@H](O)CC[C@]2(C)[C@H]3CC[C@@H]4[C@H]5[C@H]([C@@H](C=O)C(O)c6ccccc6)CC[C@]5(C)CC[C@@]4(C)[C@]3(C)CC[C@@H]12 (stereo partly specified),Activity,L6 [4],6.4%
CC(C)C(Br)C(=O)O[C@H]1CC[C@]2(C)[C@H]3CC[C@@H]4[C@H]5[C@H]([C@H]6C=NN(C(=O)C(Br)C(C)C)C6)CC[C@]5(C)CC[C@@]4(C)[C@]3(C)CC[C@H]2C1(C)C (stereo partly specified),Activity,L6 [4],8.4%
CC1(C)[C@@H](OC(=O)CCc2ccc(Cl)cc2)CC[C@]2(C)[C@H]3CC[C@@H]4[C@H]5[C@H]([C@H]6C=NN(C(=O)CCc7ccc(Cl)cc7)C6)CC[C@]5(C)CC[C@@]4(C)[C@]3(C)CC[C@@H]12,Activity,L6 [4],2.8%
C#CCOCC(=C)[C@@H]1CC[C@]2(C)CC[C@]3(C)[C@H](CC[C@@H]4[C@@]5(C)CC[C@H](OC(C)=O)C(C)(C)[C@@H]5CC[C@]43C)[C@@H]12,Activity,L6 [4],19.2%
C=C(CO)[C@@H]1CC[C@]2(C)CC[C@]3(C)[C@H](CC[C@@H]4[C@@]5(C)CC[C@H](OC(C)=O)C(C)(C)[C@@H]5CC[C@]43C)[C@@H]12,Activity,L6 [4],22.2%
CN(CCOc1ccc(CC2SC(=O)NC2=O)cc1)c1ccccn1 (stereo unspecified) [ROSIGLITAZONE],EC50,L6 [2],4.8 µM
same,Activity,L6 [4],112.4%
C=C(C=O)[C@@H]1CC[C@]2(C)CC[C@]3(C)[C@H](CC[C@@H]4[C@@]5(C)CC[C@H](O)C(C)(C)[C@@H]5CC[C@]43C)[C@@H]12,Activity,[1],inactive
same,Activity,L6 [2],Dose-dependent effect
same,EC50,L6 [2],4.2 µM
same,Activity,L6 [6],inactive
same,Activity,[7],Active
same,Activity,[8],Active
same,Activity,[9],inactive
same,Activity,L6 [3],Active
same,Activity,HepG2,Active
same,Activity,3T3-L1,Active
same,Activity,L6 [4],173.1%
same,Activity,[5],Active
C=C(C)[C@@H]1CC[C@]2(C)CC[C@]3(C)[C@H](CC[C@@H]4[C@@]5(C)CC[C@H](O)C(C)(C)[C@@H]5CC[C@]43C)[C@@H]12 [LUPEOL],Activity,L6 [4],26.8%
C=CCOCC(=C)[C@@H]1CC[C@]2(C)CC[C@]3(C)[C@H](CC[C@@H]4[C@@]5(C)CC[C@H](OC(C)=O)C(C)(C)[C@@H]5CC[C@]43C)[C@@H]12,Activity,L6 [4],8.5%
C=C(C=O)[C@@H]1CC[C@]2(C)CC[C@]3(C)[C@H](CC[C@@H]4[C@@]5(C)CC[C@H](OC(C)=O)C(C)(C)[C@@H]5CC[C@]43C)[C@@H]12,Activity,[1],inactive
same,Activity,L6 [2],Dose-dependent effect
same,EC50,L6 [2],5.2 µM
same,Activity,L6 [3],Active
same,Activity,HepG2,Active
same,Activity,3T3-L1,Active
same,fold change (FC),L6 [10],4.5
same,Activity,L6 [4],114.1%
same,Activity,[5],Active
CC1(C)[C@@H](O)CC[C@]2(C)[C@H]3CC[C@@H]4[C@H]5[C@H]([C@H]6C=NOC6c6ccccc6)CC[C@]5(C)CC[C@@]4(C)[C@]3(C)CC[C@@H]12 (stereo partly specified),Activity,L6 [4],13.2%
C=C(C=O)[C@@H]1CC[C@]2(C)CC[C@]3(C)[C@H](CC[C@@H]4[C@@]5(C)CC[C@H](OC(=O)C(Br)C(C)C)C(C)(C)[C@@H]5CC[C@]43C)[C@@H]12 (stereo partly specified),Activity,L6 [4],3.1%
CC(=O)O[C@H]1CC[C@]2(C)[C@H]3CC[C@@H]4[C@H]5[C@H]([C@@H]6C=COC6)CC[C@]5(C)CC[C@@]4(C)[C@]3(C)CC[C@H]2C1(C)C,Activity,L6 [4],3.6%
C=C(C=O)[C@@H]1CC[C@]2(C)CC[C@]3(C)[C@H](CC[C@@H]4[C@@]5(C)CC[C@H](OC(=O)CCc6ccc(Cl)cc6)C(C)(C)[C@@H]5CC[C@]43C)[C@@H]12,Activity,L6 [4],0.5%
CC1(C)[C@@H](OC(=O)/C=C/c2ccccc2)CC[C@]2(C)[C@H]3CC[C@@H]4[C@H]5[C@H](C6C=NN(C(=O)/C=C/c7ccccc7)C6)CC[C@]5(C)CC[C@@]4(C)[C@]3(C)CC[C@@H]12 (stereo partly specified),Activity,[1],inactive
same,Activity,L6 [2],Dose-dependent effect
same,EC50,L6 [2],4.9 µM
same,Activity,L6 [6],inactive
same,Activity,[7],Active
same,Activity,[8],Active
same,Activity,[9],inactive
same,Activity,L6 [3],Active
same,Activity,HepG2,Active
same,Activity,3T3-L1,Active
same,Activity,L6 [4],107.3%
same,Activity,[5],Active
CC1(C)[C@@H](O)CC[C@]2(C)[C@H]3CC[C@@H]4[C@H]5[C@H]([C@H]6C=NNC6)CC[C@]5(C)CC[C@@]4(C)[C@]3(C)CC[C@@H]12,Activity,L6 [4],16.1%
